Active and inactive are the calls of the source. The calls are words filed in the database; no cut-off is given here.
How the values were obtained:
[1] = target: T1, Polyunsaturated fatty acid 5-lipoxygenase (Homo sapiens) (UniProt P09917); test: Inhibition of 5-LOX-mediated LTB4 production in human neutrophils using arachidonic acid as substrate at 40 uM preincubated for 10 mins followed by substrate addition measured after 8 mins by enzyme immunoassay relative to control
T1 sequence (whole entry): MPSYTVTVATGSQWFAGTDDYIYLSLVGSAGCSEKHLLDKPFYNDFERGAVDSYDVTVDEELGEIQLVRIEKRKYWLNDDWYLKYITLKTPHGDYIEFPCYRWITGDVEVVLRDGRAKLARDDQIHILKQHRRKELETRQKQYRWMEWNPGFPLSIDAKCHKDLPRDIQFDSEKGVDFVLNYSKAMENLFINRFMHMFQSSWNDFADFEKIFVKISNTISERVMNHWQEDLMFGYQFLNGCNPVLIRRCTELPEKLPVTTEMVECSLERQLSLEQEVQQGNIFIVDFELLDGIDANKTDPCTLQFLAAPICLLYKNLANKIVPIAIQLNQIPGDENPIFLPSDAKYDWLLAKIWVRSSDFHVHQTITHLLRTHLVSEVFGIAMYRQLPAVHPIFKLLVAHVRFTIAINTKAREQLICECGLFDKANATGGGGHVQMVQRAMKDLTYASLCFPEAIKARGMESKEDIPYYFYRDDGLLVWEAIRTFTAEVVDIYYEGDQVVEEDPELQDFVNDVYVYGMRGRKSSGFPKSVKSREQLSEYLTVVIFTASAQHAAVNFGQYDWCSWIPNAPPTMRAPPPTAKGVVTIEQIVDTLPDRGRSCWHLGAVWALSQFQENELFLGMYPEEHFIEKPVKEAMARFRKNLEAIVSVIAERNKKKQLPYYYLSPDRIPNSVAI
How it was run: (§1)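 Isolated human neutrophils held in HBSS on ice; viability checked by trypan blue. Cells at 3.5×10^6 cells/mL equilibrated 10 min at 37 °C. Flavonoids (0.15–40 μM) pre-incubated 10 min, then A23187 (5 μM) plus arachidonic acid (10 μg/mL) added for 8 min. Stopped with cold methanol and centrifuged 13,000 g, 1 min, 4 °C. LTB4 measured by EIA and expressed as % inhibition of control. NDGA (1 μM) positive control. At least three experiments.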

[2] = target: T2, Seed linoleate 13S-lipoxygenase-1 (Glycine max) (UniProt P08170); test: Binding affinity to soybean LOX-1 at 1248 uM by STD-[1H] NMR spectroscopic analysis
T2 sequence (whole entry): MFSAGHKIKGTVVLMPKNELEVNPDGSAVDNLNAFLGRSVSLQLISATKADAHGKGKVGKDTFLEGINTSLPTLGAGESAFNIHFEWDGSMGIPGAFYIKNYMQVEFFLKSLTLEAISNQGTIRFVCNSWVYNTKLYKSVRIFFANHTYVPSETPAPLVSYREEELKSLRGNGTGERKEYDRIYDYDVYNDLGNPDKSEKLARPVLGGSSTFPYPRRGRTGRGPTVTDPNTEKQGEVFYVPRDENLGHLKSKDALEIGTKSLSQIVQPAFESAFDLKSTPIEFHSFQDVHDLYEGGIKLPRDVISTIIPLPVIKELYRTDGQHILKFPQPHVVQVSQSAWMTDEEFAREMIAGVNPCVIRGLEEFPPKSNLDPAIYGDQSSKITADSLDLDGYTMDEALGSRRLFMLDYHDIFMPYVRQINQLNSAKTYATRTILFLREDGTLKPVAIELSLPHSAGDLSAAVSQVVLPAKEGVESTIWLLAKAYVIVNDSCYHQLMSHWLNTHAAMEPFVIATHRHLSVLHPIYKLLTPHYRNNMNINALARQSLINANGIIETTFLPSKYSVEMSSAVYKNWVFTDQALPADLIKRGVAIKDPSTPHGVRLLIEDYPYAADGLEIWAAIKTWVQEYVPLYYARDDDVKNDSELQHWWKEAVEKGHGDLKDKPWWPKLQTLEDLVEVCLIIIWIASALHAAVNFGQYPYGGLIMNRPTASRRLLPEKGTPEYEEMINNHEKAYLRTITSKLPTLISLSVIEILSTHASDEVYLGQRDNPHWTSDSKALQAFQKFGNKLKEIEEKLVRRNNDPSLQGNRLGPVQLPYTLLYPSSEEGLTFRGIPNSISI
How it was run: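 STD-1H NMR at 37 °C, 600 MHz, cryoprobe. Lyophilized soybean LOX-1 in Tris buffer (20 mM Tris, 7 mM (NH4)2SO4, 3.5 mM MgCl2, 0.3 mM DTT in D2O, pH 9.0). Ligand added from a 16.6 mM DMSO-d6 stock. Final concentrations: LOX 4 μM, ligand 1248 μM, ratio 300:1. On-resonance saturation at 1.0 ppm; off-resonance reference at 20000 Hz.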

[3] = target: T3, Seed linoleate 13S-lipoxygenase-1 (Glycine max, UniProt P08170); test: Mixed noncompetitive type inhibition of soybean LOX-1 using linoleic acid as substrate preincubated for 5 mins followed by substrate addition by Lineweaver-Burk plot analysis
T3 sequence (P08170 whole entry): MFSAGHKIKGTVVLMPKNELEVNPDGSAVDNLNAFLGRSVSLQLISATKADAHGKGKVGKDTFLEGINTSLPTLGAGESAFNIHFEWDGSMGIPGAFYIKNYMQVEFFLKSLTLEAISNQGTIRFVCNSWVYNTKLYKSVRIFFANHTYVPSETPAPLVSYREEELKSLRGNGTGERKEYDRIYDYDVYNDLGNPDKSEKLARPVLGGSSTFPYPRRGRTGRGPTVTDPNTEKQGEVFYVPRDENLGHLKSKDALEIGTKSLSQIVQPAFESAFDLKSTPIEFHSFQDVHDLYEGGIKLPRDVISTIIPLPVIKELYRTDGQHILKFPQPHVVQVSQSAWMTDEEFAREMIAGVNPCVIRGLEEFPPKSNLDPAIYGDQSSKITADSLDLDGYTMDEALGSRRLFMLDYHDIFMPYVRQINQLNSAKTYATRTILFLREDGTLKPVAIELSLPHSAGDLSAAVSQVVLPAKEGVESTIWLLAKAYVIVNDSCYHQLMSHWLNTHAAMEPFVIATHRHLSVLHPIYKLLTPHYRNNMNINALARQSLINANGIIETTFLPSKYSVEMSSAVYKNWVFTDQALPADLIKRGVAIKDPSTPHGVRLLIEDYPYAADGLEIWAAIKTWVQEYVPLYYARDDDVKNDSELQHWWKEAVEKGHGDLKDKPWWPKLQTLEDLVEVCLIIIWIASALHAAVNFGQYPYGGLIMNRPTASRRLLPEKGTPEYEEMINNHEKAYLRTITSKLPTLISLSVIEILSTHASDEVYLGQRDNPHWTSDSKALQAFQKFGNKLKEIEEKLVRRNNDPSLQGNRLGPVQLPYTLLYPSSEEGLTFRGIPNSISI
How it was run: (§2)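 Soybean LOX-1 (supplied lyophilized) kinetic assay. Enzyme pre-incubated with inhibitor 5 min, then linoleic acid added. Conversion to the cis,trans-hydroperoxide followed at 234 nm at 30 °C with continuous soft shaking. Readings every 30 s for 10 min; rate taken as the 0–3 min slope. Three inhibitor concentrations tested against three substrate concentrations. Inhibition type assigned by nonlinear Michaelis–Menten fitting and Lineweaver–Burk plots. At least four experiments, each in triplicate.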

[4] = target: T4, Polyunsaturated fatty acid 5-lipoxygenase (Homo sapiens, UniProt P09917); test: Inhibition of 5-LOX-mediated LTB4 production in human neutrophils using arachidonic acid as substrate preincubated for 10 mins followed by substrate addition measured after 8 mins by enzyme immunoassay
T4 sequence (P09917 whole entry): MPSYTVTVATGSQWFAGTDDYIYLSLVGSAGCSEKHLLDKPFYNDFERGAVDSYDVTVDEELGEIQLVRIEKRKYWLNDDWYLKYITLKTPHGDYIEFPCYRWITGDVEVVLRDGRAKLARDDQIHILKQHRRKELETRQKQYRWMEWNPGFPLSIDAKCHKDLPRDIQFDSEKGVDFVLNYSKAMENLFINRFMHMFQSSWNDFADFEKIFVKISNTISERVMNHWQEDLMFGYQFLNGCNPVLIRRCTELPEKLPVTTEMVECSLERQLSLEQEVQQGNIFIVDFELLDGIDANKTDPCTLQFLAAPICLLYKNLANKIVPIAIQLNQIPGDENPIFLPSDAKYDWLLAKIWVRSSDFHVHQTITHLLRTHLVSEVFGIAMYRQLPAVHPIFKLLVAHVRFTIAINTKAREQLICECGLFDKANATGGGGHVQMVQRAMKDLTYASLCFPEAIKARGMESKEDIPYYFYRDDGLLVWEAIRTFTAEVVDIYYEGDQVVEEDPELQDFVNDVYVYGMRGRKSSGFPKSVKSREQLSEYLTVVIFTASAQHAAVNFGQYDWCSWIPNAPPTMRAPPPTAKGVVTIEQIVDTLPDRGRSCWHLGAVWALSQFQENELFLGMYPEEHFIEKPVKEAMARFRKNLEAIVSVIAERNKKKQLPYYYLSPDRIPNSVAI
How it was run: as §1, with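 “blue.” for “blue. Cells at 3.5×10^6 cells/mL equilibrated 10 min at 37 °C.”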

[5] = substrate: O=c1c(O)c(-c2ccc(O)c(O)c2)oc2cc(O)cc(O)c12; test: (§3) Activity at soybean LOX-1 using linoleic acid as substrate at 100 uM preincubated for 5 mins followed by substrate addition by Michaelis-Menten plot analysis; details: Glycine max; how it was run: as §2
[6] = substrate: O=c1cc(-c2ccc(O)cc2)oc2cc(O)cc(O)c12; test: as §3; details: Glycine max; how it was run: as §2
[7] = substrate: O=c1cc(-c2cccc(O)c2)oc2cc(O)cc(O)c12; test: as §3; details: Glycine max; how it was run: as §2
[8] = substrate: O=c1cc(-c2ccc(O)c(O)c2)oc2cc(O)cc(O)c12; test: (§4) Activity at soybean LOX-1 using linoleic acid as substrate at 50 uM preincubated for 5 mins followed by substrate addition by Michaelis-Menten plot analysis; details: Glycine max; how it was run: as §2
[9] = substrate: O=c1cc(-c2ccc(O)c(O)c2)oc2cccc(O)c12; test: as §4; details: Glycine max; how it was run: as §2
[10] = substrate: O=c1cc(-c2ccc(O)cc2)oc2cccc(O)c12; test: as §4; details: Glycine max; how it was run: as §2
[11] = substrate: O=c1cc(-c2cccc(O)c2)oc2cc(O)cc(O)c12; test: as §4; details: Glycine max; how it was run: as §2
[12] = substrate: O=c1c(O)c(-c2ccc(O)c(O)c2)oc2cc(O)cc(O)c12; test: (§5) Activity at soybean LOX-1 using linoleic acid as substrate at 25 uM preincubated for 5 mins followed by substrate addition by Michaelis-Menten plot analysis; details: Glycine max; how it was run: as §2
[13] = substrate: O=c1cc(-c2ccc(O)c(O)c2)oc2cc(O)ccc12; test: as §5; details: Glycine max; how it was run: as §2
[14] = substrate: O=c1cc(-c2ccc(O)c(O)c2)oc2cccc(O)c12; test: as §5; details: Glycine max; how it was run: as §2
[15] = substrate: O=c1cc(-c2ccc(O)c(O)c2)oc2ccccc12; test: as §5; details: Glycine max; how it was run: as §2
[16] = substrate: O=c1cc(-c2ccc(O)cc2)oc2cc(O)cc(O)c12; test: as §5; details: Glycine max; how it was run: as §2
[17] = substrate: O=c1cc(-c2ccccc2)oc2cc(O)cc(O)c12; test: as §5; details: Glycine max; how it was run: as §2
[18] = substrate: O=c1cc(-c2ccc(O)c(O)c2)oc2cc(O)cc(O)c12; test: (§6) Activity at soybean LOX-1 using linoleic acid as substrate at 10 uM preincubated for 5 mins followed by substrate addition by Michaelis-Menten plot analysis; details: Glycine max; how it was run: as §2
[19] = substrate: O=c1cc(-c2ccc(O)c(O)c2)oc2cc(O)ccc12; test: as §6; details: Glycine max; how it was run: as §2
[20] = substrate: O=c1cc(-c2ccc(O)c(O)c2)oc2ccccc12; test: as §6; details: Glycine max; how it was run: as §2
[21] = substrate: O=c1cc(-c2ccc(O)cc2)oc2cccc(O)c12; test: as §6; details: Glycine max; how it was run: as §2
[22] = substrate: O=c1cc(-c2ccccc2)oc2cc(O)cc(O)c12; test: as §6; details: Glycine max; how it was run: as §2

O=c1cc(-c2cccc(O)c2)oc2cccc(O)c12
inhibition [1]: < 50%

O=c1cc(-c2ccc(O)c(O)c2)oc2ccccc12
Activity [2]: Active | Ki [3]: 84.5 µM | IC50 [4]: 1.7 µM

O=c1cc(-c2ccc(O)cc2)oc2cc(O)cc(O)c12 [APIGENIN]
Activity [2]: Active | Ki [3]: 178 µM | inhibition [1]: < 50%

COc1cc(-c2cc(=O)c3c(O)cc(O)cc3o2)ccc1O
inhibition [1]: < 50%

O=c1cc(-c2ccccc2)oc2cc(O)ccc12
inhibition [1]: 53.1%

B1: Seed linoleate 13S-lipoxygenase-1 (Glycine max), P08170 (protein)
chain: MFSAGHKIKGTVVLMPKNELEVNPDGSAVDNLNAFLGRSVSLQLISATKADAHGKGKVGKDTFLEGINTSLPTLGAGESAFNIHFEWDGSMGIPGAFYIKNYMQVEFFLKSLTLEAISNQGTIRFVCNSWVYNTKLYKSVRIFFANHTYVPSETPAPLVSYREEELKSLRGNGTGERKEYDRIYDYDVYNDLGNPDKSEKLARPVLGGSSTFPYPRRGRTGRGPTVTDPNTEKQGEVFYVPRDENLGHLKSKDALEIGTKSLSQIVQPAFESAFDLKSTPIEFHSFQDVHDLYEGGIKLPRDVISTIIPLPVIKELYRTDGQHILKFPQPHVVQVSQSAWMTDEEFAREMIAGVNPCVIRGLEEFPPKSNLDPAIYGDQSSKITADSLDLDGYTMDEALGSRRLFMLDYHDIFMPYVRQINQLNSAKTYATRTILFLREDGTLKPVAIELSLPHSAGDLSAAVSQVVLPAKEGVESTIWLLAKAYVIVNDSCYHQLMSHWLNTHAAMEPFVIATHRHLSVLHPIYKLLTPHYRNNMNINALARQSLINANGIIETTFLPSKYSVEMSSAVYKNWVFTDQALPADLIKRGVAIKDPSTPHGVRLLIEDYPYAADGLEIWAAIKTWVQEYVPLYYARDDDVKNDSELQHWWKEAVEKGHGDLKDKPWWPKLQTLEDLVEVCLIIIWIASALHAAVNFGQYPYGGLIMNRPTASRRLLPEKGTPEYEEMINNHEKAYLRTITSKLPTLISLSVIEILSTHASDEVYLGQRDNPHWTSDSKALQAFQKFGNKLKEIEEKLVRRNNDPSLQGNRLGPVQLPYTLLYPSSEEGLTFRGIPNSISI
Km [5]: 100 µM | Vmax [5]: 0.006 µM | Km [6]: 191 µM | Km [7]: 111 µM | Km [8]: 148 µM | Vmax [8]: 0.009 µM | Km [9]: 46.4 µM | Km [10]: 61.3 µM | Km [11]: 145 µM | Km [12]: 129 µM | Vmax [12]: 0.008 µM | Km [13]: 190 µM | Km [14]: 104 µM | Km [15]: 191 µM | Km [16]: 191 µM | Km [17]: 55 µM | Km [18]: 190 µM | Vmax [18]: 0.012 µM | Km [19]: 97.4 µM | Km [20]: 137 µM | Km [21]: 105 µM | Km [22]: 71 µM
